How the values were obtained:
Nucleic Acid [1] = test: Concentration to give comigration of ccc PM-2 DNA with nicked PM-2 DNA under electrophoresis was evaluated.; format: nucleic-acid assay; settings: unidentified phage
Procedure, shortened: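 Agarose tube gels (1%, pH 7.4 Tris-Cl/EDTA/NaCl/acetate buffer) contained drug at final 0.00–1.00 µg/mL. PM-2 ccc-DNA was loaded with drug at a 5:1 DNA phosphate:drug ratio and run at 45 V, 20–25 °C, for 3–4 h. Gels were stained with ethidium. The critical concentration is where ccc-DNA comigrates with nicked PM-2 DNA.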

Nucleic Acid [2] = test: Compound was evaluated for DNA binding affinity; format: nucleic-acid assay; settings: Bos taurus
Procedure, shortened: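 Drug solution (5 × 10^-5 M, 3 mL; three samples) was titrated with sequential aliquots of 2.5 × 10^-3 M DNA. Absorbance was read at the unbound-drug λmax after equilibration, against a buffer blank. Free and bound drug were derived from the fractional decrease in extinction. Affinity K and site number n were taken from a Scatchard plot.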

HeLa [3] = test: Antiproliferative effect against HeLa cell lines at a concentration of 10.0 uM; format: functional, Homo sapiens
Mus musculus [4] = test: In vivo antileukemic activity against P-388 cells in mice and the treated /control value was determined at schedule Q01Dx01 at a dose of 8 mg/kg; format: functional
Procedure, shortened: (§1)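 Mice bearing P-388 leukaemia received the hydrochloride salts as a single dose on day 3 after inoculation (Q01D×01). Activity is expressed as treated/control (T/C).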

Mus musculus [5] = test: In vivo antileukemic activity against P-388 cells in mice and the treated /control value was determined at schedule Q01Dx01 at a dose of 2 mg/kg; format: functional; procedure, shortened: as §1
Mus musculus [6] = test: In vivo antileukemic activity against P-388 cells in mice and the treated /control value was determined at schedule Q01Dx01 at a dose of 1 mg/kg; format: functional; procedure, shortened: as §1
HEp-2 [7] = test: Antiproliferative effect against Hep2 cell lines at a concentration of 10.0 uM; format: functional, Homo sapiens
Mus musculus [8] = test: In vivo antileukemic activity against P-388 cells in mice and the treated /control value was determined at schedule Q01Dx01 at a dose of 4 mg/kg; format: functional; procedure, shortened: as §1
Mus musculus [9] = test: In vivo antileukemic activity against P-388 cells in mice and the treated /control value was determined at schedule Q01Dx01 at a dose of 16 mg/kg; format: functional; procedure, shortened: as §1
HeLa [10] = test: Antiproliferative effect against HeLa cell lines at a concentration of 1 uM; format: functional, Homo sapiens
Mus musculus [11] = test: In vivo antileukemic activity against P-388 cells in mice and the treated /control value was determined at schedule Q01Dx01 at a dose of 32 mg/kg; format: functional; procedure, shortened: as §1
HEp-2 [12] = test: Antiproliferative effect against Hep2 cell lines at a concentration of 1 uM; format: functional, Homo sapiens
Mus musculus [13] = test: In vivo antileukemic activity against P-388 cells in mice and the treated /control value was determined at schedule Q01Dx01 at a dose of 128 mg/kg; format: functional; procedure, shortened: as §1
Mus musculus [14] = test: In vivo antileukemic activity against P-388 cells in mice and the treated /control value was determined at schedule Q01Dx01 at a dose of 64 mg/kg; format: functional; procedure, shortened: as §1
Mus musculus [15] = test: In vivo antileukemic activity against P-388 cells in mice and the treated /control value was determined at schedule Q04Dx03 at a dose of 8 mg/kg
Mus musculus [16] = test: In vivo antileukemic activity against P-388 cells in mice and the treated /control value was determined at schedule Q04Dx03 at a dose of 16 mg/kg
Mus musculus [17] = test: In vivo antileukemic activity against P-388 cells in mice and the treated /control value was determined at schedule Q04Dx03 at a dose of 4 mg/kg

SMILES | Critical concentration (Nucleic Acid [1]) [µg/mL] | Affinity constant (Nucleic Acid [2]) [M⁻¹] | No. of untreated cells (HeLa [3]) [%] | T/C (Mus musculus [4]) | T/C (Mus musculus [5]) | T/C (Mus musculus [6]) | No. of untreated cells (HEp-2 [7]) [%] | T/C (Mus musculus [8]) | T/C (Mus musculus [9]) | No. of untreated cells (HeLa [10]) [%] | T/C (Mus musculus [11]) | No. of untreated cells (HEp-2 [12]) [%] | T/C (Mus musculus [13]) | T/C (Mus musculus [14]) | T/C (Mus musculus [15]) | T/C (Mus musculus [16]) | T/C (Mus musculus [17])
CCN(CC)CCNc1cccc2c1C(=O)c1ccccc1C2=O | 0.8 | 1.48e+06 | 96 | 100 | 98 | 105 | 92 | 100 | 95 | – | – | – | – | – | – | – | –
CCN(CC)CCNc1ccc(NCCN(CC)CC)c2c1C(=O)c1ccccc1C2=O | 0.16 | 3.17e+06 | – | 107 | 95 | 117 | – | 100 | 112 | 98 | 103 | 88 | 111 | 97 | – | – | –
CCN(CC)CCNc1cccc2c1C(=O)c1cccc(NCCN(CC)CC)c1C2=O | 0.16 | 3.97e+06 | – | 98 | 98 | 102 | – | 107 | 105 | 75 | 100 | 64 | 92 | 105 | – | – | –
COc1cccc2c1C(=O)c1c(O)c3c(c(O)c1C2=O)C[C@@](O)(C(=O)CO)C[C@@H]3O[C@H]1C[C@H](N)[C@H](O)[C@H](C)O1 [DOXORUBICIN] | – | – | – | – | – | – | – | – | – | 52 | – | 56 | – | – | – | – | –
CCN(CC)CCNc1cccc2c1C(=O)c1c(NCCN(CC)CC)cccc1C2=O | 0.4 | 1.71e+06 | 64 | 107 | 104 | – | 84 | 105 | – | – | – | – | – | – | 98 | 102 | 91

Source: ChEMBL document CHEMBL1122896, “Comparative computer graphics and solution studies of the DNA interaction of substituted anthraquinones based on doxorubicin and mitoxantrone” (1985)
